Results as given in ChEMBL document CHEMBL1122918, “Optimization of the Schiff bases of N-hydroxy-N'-aminoguanidine as anticancer and antiviral agents” (J Med Chem, 1985).

Columns and labels:
L1210 [1] = assay: Dose required for 50% inhibition of cell growth (L1210 Leukemia) calculated at 48 hours by using probit analysis.; type: functional, Mus musculus; settings: for IC50: Mus musculus, L1210, 48 h, read-out: ID50 (the source's name)
Procedure, shortened: (§1)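 L1210 cells in RPMI1640 with 10% fetal calf serum, seeded at (3–4) × 10⁴ cells/mL. Drug added to final 10⁻³ to 10⁻⁶ M, duplicates, with untreated and Me₂SO controls. Incubated at 37 °C in 5% CO₂, counted by Coulter counter.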

L1210 [2] = assay: Concentration required for 50% inhibition of cell growth (L1210 Leukemia); type: functional, cell-based; settings: Mus musculus, read-out: pI50 (converted); procedure, shortened: as §1
Rous sarcoma virus [3] = assay: Inhibition of cell transformation by Rous Sarcoma virus; type: functional; settings: read-out: ID50 (the source's name)
Procedure, shortened: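 Chick embryo fibroblasts at 5 × 10⁵ cells/60-mm dish, given about 200 focus-forming units of Rous sarcoma virus with drug (final 10⁻³ to 10⁻⁶ M, up to 1% Me₂SO in stock) for 8-16 h at 37 °C. Agar overlay with drug for 4 days, then second overlay. Foci counted on days 7-10; % inhibition = (1 − T/C)×100, probit analysis.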

Mus musculus = assay: Compound evaluated for % T/C of median survival time at 100 mg/kg against P388 leukemia in mice
[4] = Compound was evaluated for lethal dose in mice; type: toxicity, organism-based; settings: mouse, in vivo
Procedure, shortened: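 Swiss-Webster male mice, six per dose; compound suspended in 2.5% acacia in normal saline and injected intraperitoneally by body weight; vehicle-injected controls. LD50 calculated by probit analysis.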

Rous sarcoma virus [5] = assay: Compound tested for its effect on Rous sarcoma viral replication and virus yield was determined at 1e-6 M; type: functional
Procedure, shortened: (§2)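 Chick embryo cells at 5 × 10⁵ cells/60-mm dish, medium replaced with fresh Hams F10 medium plus drug solution and Rous sarcoma virus; control of medium plus virus only. On days 3 and 6, medium plus drug renewed; medium harvested two days later. Virus titer in harvests measured by drug-free focus assay on chick embryo fibroblasts and compared with control.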

Rous sarcoma virus [6] = assay: Compound was tested for percent inhibition against Rous sarcoma viral replication at 1e-6 M; type: functional; procedure, shortened: as §2
Rous sarcoma virus [7] = assay: Compound tested for its effect on Rous sarcoma viral replication and virus yield was determined at 7e-6M; type: functional; procedure, shortened: as §2
Rous sarcoma virus [8] = assay: Compound was tested for percent inhibition against Rous sarcoma viral replication at 7e-6M; type: functional; procedure, shortened: as §2
Rous sarcoma virus [9] = assay: Compound was tested for percent inhibition against Rous sarcoma viral replication at 3e-6M; type: functional; procedure, shortened: as §2
Rous sarcoma virus [10] = assay: Compound tested for its effect on Rous sarcoma viral replication and virus yield was determined at 3e-6M; type: functional; procedure, shortened: as §2
Rous sarcoma virus [11] = assay: Compound tested for its effect on Rous sarcoma viral replication and virus yield was determined at 5e-6M; type: functional; procedure, shortened: as §2
Rous sarcoma virus [12] = assay: Compound was tested for percent inhibition against Rous sarcoma viral replication at 5e-6M; type: functional; procedure, shortened: as §2
Rous sarcoma virus [13] = assay: Compound tested for its effect on Rous sarcoma viral replication and virus yield was determined at 2e-5 M; type: functional; procedure, shortened: as §2
Rous sarcoma virus [14] = assay: Compound was tested for percent inhibition against Rous sarcoma viral replication at 2e-5 M; type: functional; procedure, shortened: as §2

SMILES	IC50 (L1210 [1]) [µM]	IC50 (L1210 [2]) [µM]	IC50 (Rous sarcoma virus [3]) [µM]	other results
N/C(=N\O)N/N=C/c1ccc(Cl)c([N+](=O)[O-])c1	12.7	12.6	9.6	–
Cc1ccc(S(=O)(=O)O)cc1.N/C(=N\O)N/N=C/c1cc(Br)cc(Br)c1O	16.5	16.6	6.5	T/C (Mus musculus): 140%
N/C(=N\O)N/N=C/c1cccc([N+](=O)[O-])c1	7.6	7.59	35.7	–
N/C(=N\O)N/N=C/c1ccc(C(F)(F)F)cc1	9.2	9.12	11.8	–
Cc1ccc(S(=O)(=O)O)cc1.N#Cc1ccc(/C=N/N/C(N)=N/O)cc1	9.4	9.33	97.2	LD50 [4]: 156 mg/kg
NC(=O)NO [HYDROXYUREA]	21.6	21.4	–	–
N/C(=N\O)N/N=C/c1ccc(OCc2ccccc2)cc1	25.3	25.1	8.1	–
CS(=O)(=O)Oc1cccc(/C=N/N=C(\N)NO)c1	14.8	14.8	35.2	–
COc1ccc(OC)c(/C=N/N=C(\N)NO)c1.Cc1ccc(S(=O)(=O)O)cc1	7.1	7.08	2.7	Virus yield (Rous sarcoma virus [5]): 31000 ffu ml-1; Inhibition (Rous sarcoma virus [6]): 80%
Cc1ccc(S(=O)(=O)O)cc1.N/C(=N\O)N/N=C/C1CC2C=CC1C2 (stereo not drawn)	10.6	10.7	–	Virus yield (Rous sarcoma virus [7]): 9300 ffu ml-1; Inhibition (Rous sarcoma virus [8]): 94%
Cc1ccc(S(=O)(=O)O)cc1.N/C(=N\O)N/N=C/c1nccc2ccccc12	–	3.31	15.8	ID50 (L1210 [1]): 3.3 µM; Inhibition (Rous sarcoma virus [9]): 79%; Virus yield (Rous sarcoma virus [10]): 34000 ffu ml-1
Cc1ccc(S(=O)(=O)O)cc1.Cn1cccc1/C=N/N=C(\N)NO	2.7	2.69	4.5	Virus yield (Rous sarcoma virus [11]): 90000 ffu ml-1; Inhibition (Rous sarcoma virus [12]): 44%; LD50 [4]: 322 mg/kg
N/C(=N\O)N/N=C/c1cccnc1	23.1	22.9	81	–
Cc1ccc(S(=O)(=O)O)cc1.N/C(=N\O)N/N=C/c1ccc2ccccc2n1	6.8	6.76	43.8	Virus yield (Rous sarcoma virus [13]): 25000 ffu ml-1; Inhibition (Rous sarcoma virus [14]): 84%
